Measured values: ChEMBL document CHEMBL3400092 (2015)
Calls of active or inactive are those of the source. The rule behind the calls is not given here.

Assays:
[1] = molecular target: Epidermal growth factor receptor (Homo sapiens) (UniProt P00533); details: CL1-5, at 10 µM
CL1-5 = experiment: Reduction in total wild type EGFR levels in gefinitib-insensitive and 24 hrs serum starved human CL1-5 cells at 10 uM pre-incubated for 1 hr before EGF stimulation for 30 mins by Western blot method; format: functional
Procedure, shortened: (§1)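 Cells in RPMI-1640 with 10% FBS were plated at 1×10^6 per 10-cm dish, cultured overnight, then kept serum-free for 24 h. They were pre-treated with 10 μM compound for 1 h, serum-free, then stimulated with EGF 20 ng/mL (20 min in methods, 30 min in legend). Whole-cell lysates, 40 μg/lane, were run on 10% SDS-PAGE, blotted to PVDF, probed for pan-EGFR and pEGFR (Tyr1068), and detected by ECL.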

NCI-H1975 = experiment: Reduction in total EGFR L858R and T790M mutant levels in gefinitib-resistant and 24 hrs serum starved human NCI-H1975 cells at 10 uM pre-incubated for 1 hr before EGF stimulation for 30 mins by Western blot method; format: functional, cell-based
Procedure, shortened: as §1

[2] = tested on: Epidermal growth factor receptor (Homo sapiens), P00533 [L858R,T790M]; details: NCI-H1975, at 10 µM
IEC-18 = experiment: (§2) Cytoprotective activity against 40 uM gefitinib-induced cytotoxicity in rat IEC-18 cells assessed as restoration of cell viability at 5 uM incubated for 24 hrs by MTT assay; format: functional
Procedure, shortened: (§3)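 IEC-18 rat intestinal epithelial cells, kept in DMEM with 10% FBS, were seeded at 5×10^3 cells/well and co-treated with compound and gefitinib for 24 h. Stocks were in DMSO, with final DMSO below 0.1%. MTT (0.5 mg/mL) was added for 1.5 h, then DMSO, and absorbance was read at 570 nm. Viability was expressed as proliferative index (%) relative to untreated cells (100%). Triplicate; Student t-test.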

[3] = as §2; format: functional
Procedure, shortened: as §3

Epidermal growth factor receptor (Homo sapiens), sequence (P00533 whole entry): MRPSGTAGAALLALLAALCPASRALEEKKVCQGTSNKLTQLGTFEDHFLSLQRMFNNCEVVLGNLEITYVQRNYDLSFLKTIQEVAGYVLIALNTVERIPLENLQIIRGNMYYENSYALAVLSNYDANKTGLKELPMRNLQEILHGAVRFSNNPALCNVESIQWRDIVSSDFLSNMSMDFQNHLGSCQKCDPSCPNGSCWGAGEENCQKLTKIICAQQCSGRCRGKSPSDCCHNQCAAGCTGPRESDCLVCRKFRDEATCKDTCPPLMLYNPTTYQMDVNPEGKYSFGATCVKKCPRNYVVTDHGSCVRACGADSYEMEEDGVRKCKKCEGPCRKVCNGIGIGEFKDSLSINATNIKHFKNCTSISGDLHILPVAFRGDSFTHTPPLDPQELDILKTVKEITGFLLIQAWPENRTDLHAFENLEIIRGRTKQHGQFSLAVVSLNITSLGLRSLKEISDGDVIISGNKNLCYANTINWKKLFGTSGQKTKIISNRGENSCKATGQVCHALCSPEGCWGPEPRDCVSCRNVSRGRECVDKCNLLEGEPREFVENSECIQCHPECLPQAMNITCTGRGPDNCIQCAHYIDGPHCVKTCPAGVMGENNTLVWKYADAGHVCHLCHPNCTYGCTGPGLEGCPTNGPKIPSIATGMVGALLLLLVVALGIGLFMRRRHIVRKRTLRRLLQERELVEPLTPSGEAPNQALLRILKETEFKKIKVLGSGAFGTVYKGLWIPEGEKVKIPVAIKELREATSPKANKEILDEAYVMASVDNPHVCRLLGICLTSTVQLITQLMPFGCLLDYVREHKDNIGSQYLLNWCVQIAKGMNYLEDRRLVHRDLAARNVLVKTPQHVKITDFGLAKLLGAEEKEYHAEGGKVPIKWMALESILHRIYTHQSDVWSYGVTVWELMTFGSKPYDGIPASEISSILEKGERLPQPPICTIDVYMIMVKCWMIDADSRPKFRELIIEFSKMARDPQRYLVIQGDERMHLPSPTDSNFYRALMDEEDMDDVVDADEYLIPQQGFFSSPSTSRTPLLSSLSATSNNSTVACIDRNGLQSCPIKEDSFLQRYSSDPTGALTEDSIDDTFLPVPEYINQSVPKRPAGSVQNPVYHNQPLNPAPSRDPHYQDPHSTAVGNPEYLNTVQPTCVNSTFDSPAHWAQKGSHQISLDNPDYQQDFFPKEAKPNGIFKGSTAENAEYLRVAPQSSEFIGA
Epidermal growth factor receptor (Homo sapiens), P00533 [L858R,T790M], sequence (P00533 whole entry T790M/L858R, looked up): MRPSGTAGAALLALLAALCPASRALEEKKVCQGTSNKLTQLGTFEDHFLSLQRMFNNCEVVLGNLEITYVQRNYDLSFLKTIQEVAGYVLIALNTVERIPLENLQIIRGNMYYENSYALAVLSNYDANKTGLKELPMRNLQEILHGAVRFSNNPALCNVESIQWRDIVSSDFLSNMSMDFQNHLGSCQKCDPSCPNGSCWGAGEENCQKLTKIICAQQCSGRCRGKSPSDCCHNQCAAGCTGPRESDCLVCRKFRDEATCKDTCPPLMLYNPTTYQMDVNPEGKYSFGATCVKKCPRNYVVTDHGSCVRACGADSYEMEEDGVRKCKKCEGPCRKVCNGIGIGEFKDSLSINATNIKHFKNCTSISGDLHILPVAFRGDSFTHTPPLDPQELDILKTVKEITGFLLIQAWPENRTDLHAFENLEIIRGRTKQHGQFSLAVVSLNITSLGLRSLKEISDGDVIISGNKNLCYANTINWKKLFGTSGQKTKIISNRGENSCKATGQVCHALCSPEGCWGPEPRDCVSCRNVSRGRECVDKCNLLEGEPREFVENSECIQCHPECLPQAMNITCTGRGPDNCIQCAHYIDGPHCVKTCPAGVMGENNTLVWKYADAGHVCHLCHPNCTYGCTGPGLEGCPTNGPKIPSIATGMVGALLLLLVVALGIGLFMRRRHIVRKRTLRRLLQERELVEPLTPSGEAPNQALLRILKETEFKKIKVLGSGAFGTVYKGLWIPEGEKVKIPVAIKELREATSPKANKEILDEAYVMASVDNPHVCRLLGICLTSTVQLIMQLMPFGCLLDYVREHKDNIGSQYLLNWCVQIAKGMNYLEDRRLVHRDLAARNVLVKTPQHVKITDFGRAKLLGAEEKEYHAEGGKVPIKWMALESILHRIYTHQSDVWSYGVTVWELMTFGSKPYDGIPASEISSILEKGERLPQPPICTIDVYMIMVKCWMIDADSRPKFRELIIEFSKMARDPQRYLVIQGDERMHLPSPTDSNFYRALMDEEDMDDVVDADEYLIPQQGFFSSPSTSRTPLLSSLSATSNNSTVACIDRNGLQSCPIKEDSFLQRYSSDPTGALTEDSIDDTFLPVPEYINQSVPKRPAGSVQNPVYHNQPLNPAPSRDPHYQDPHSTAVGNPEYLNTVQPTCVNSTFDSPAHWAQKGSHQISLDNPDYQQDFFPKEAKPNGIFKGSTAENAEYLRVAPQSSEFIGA

Row | inhibition [1] | inhibition [2] | SMILES | inhibition (CL1-5) | inhibition (NCI-H1975) | Activity (IEC-18) | Activity [3]
1 | inactive | inactive | COc1cc(/C=C/C(=O)/C=C(O)/C=C/c2ccc(OCCCC(=O)O)c(OC)c2)ccc1OCCCC(=O)O | inactive | inactive | – | –
2 | inactive | inactive | CCOC(=O)/C=C/C(C(=O)/C=C/c1ccc(OC)c(OC)c1)=C(O)\C=C\c1ccc(OC)c(OC)c1 | inactive | inactive | – | –
3 | Active | Active | COc1cc(OC)c(OC)cc1/C=C/C(=O)/C=C(O)/C=C/c1cc(OC)c(OC)cc1OC | Active | Active | – | –
4 | inactive | inactive | CCOC(=O)/C=C/C(C(=O)/C=C/c1ccc(O)c(OC)c1)=C(O)\C=C\c1ccc(O)c(OC)c1 | inactive | inactive | – | –
5 | inactive | inactive | CCOC(=O)CCCOc1ccc(/C=C/C(=O)/C=C(O)/C=C/c2ccc(OCCCC(=O)OCC)c(OC)c2)cc1OC | inactive | inactive | – | –
6 | Active | Active | CCOC(=O)CC/C(C(=O)/C=C/c1ccc(O)c(OC)c1)=C(O)\C=C\c1ccc(O)c(O)c1 | Active | Active | – | –
7 | inactive | inactive | COc1cc(/C=C/C(=O)/C=C(O)/C=C/c2ccc(OCC(=O)O)c(OC)c2)ccc1OCC(=O)O | inactive | inactive | – | –
8 | Active | inactive | CCOC(=O)CC/C(C(=O)/C=C/c1ccc(O)c(OC)c1)=C(O)\C=C\c1ccc(O)c(OC)c1 | Active | inactive | – | –
9 | Active | Active | COc1cc(OC)c(OC)cc1/C=C/C(O)=C/C(=O)/C=C/c1ccc(OC)c(OC)c1 | Active | Active | – | –
10 | inactive | inactive | COc1cc(/C=C/C(O)=C/C(=O)/C=C/c2ccc(O)cc2)ccc1O | inactive | inactive | – | –
11 | inactive | inactive | COC(=O)COc1ccc(/C=C/C(=O)/C=C(O)/C=C/c2ccc(OCC(=O)OC)c(OC)c2)cc1OC | inactive | inactive | – | –
12 | inactive | inactive | COc1cc(/C=C/C(=O)/C=C(O)/C=C/c2ccc(OCC(=O)Nc3ccccc3)c(OC)c2)ccc1OCC(=O)Nc1ccccc1 | inactive | inactive | – | –
13 | Active | Active | COc1ccc(/C=C/C(=O)/C=C(O)/C=C/c2ccc(OC)c(OC)c2OC)c(OC)c1OC | Active | Active | – | –
14 | Active | Active | COc1cc(/C=C/C(O)=C/C(=O)/C=C/c2ccc(OC)c(OC)c2)ccc1O | Active | Active | Active | –
15 | inactive | Active | COc1cc(/C=C/C(O)=C/C(=O)/C=C/c2ccc(O)c(O)c2)ccc1O | inactive | Active | – | –
16 | Active | inactive | CCOC(=O)CC/C(C(=O)/C=C/c1ccc(O)c(O)c1)=C(O)\C=C\c1ccc(O)c(O)c1 | Active | inactive | – | –
17 | Active | Active | O=C(/C=C(O)/C=C/c1ccc(O)c(O)c1)/C=C/c1ccc(O)c(O)c1 | Active | inactive | – | <=80%
18 | inactive | inactive | COc1cc(/C=C/C(=O)/C(CCC(=O)O)=C(O)/C=C/c2ccc(O)c(O)c2)ccc1O | inactive | inactive | – | –
19 | Active | Active | COc1ccc(/C=C/C(=O)/C=C(O)/C=C/c2ccc(OC)c(OC)c2)cc1O | Active | Active | Active | –

Row | inhibition [1] | inhibition [2] | SMILES | inhibition (CL1-5) | inhibition (NCI-H1975) | Activity (IEC-18) | Activity [3]
20 | Active | Active | CCOC(=O)CC/C(C(=O)/C=C/c1cc(O)c(OC)c(OC)c1)=C(O)\C=C\c1cc(O)c(OC)c(OC)c1 | inactive | – | – | –
21 | inactive | inactive | O=C(O)CC/C(C(=O)/C=C/c1ccc(O)c(O)c1)=C(O)\C=C\c1ccc(O)c(O)c1 | inactive | inactive | – | –
22 | – | – | COc1cc(/C=C/C(=O)CC(=O)/C=C/c2ccc(O)c(OC)c2)ccc1O | Active | Active | Active | –
23 | inactive | inactive | COc1cc(/C=C/C(=O)/C(CCC(=O)O)=C(O)/C=C/c2ccc(OCCCC(=O)O)c(OC)c2)ccc1OCCCC(=O)O | inactive | inactive | – | –
24 | Active | Active | COc1ccc(/C=C/C(=O)/C=C(O)/C=C/c2ccc(OC)c(OC)c2OC)cc1OC | Active | Active | – | –
25 | inactive | inactive | COc1ccc(CCC(=O)CC(O)CCc2ccc(OC)c(OC)c2)cc1OC (stereo not given) | inactive | inactive | – | –
26 | inactive | inactive | COc1cc(/C=C/C(=O)/C(CCC(=O)O)=C(O)/C=C/c2ccc(O)c(OC)c2)ccc1O | inactive | inactive | – | –
27 | inactive | inactive | CCOC(=O)CC/C(C(=O)/C=C/c1ccc(OC)c(OC)c1)=C(O)\C=C\c1ccc(OC)c(OC)c1 | inactive | inactive | – | –
28 | inactive | inactive | CCOC(=O)CC/C(C(=O)/C=C/c1ccc(OCC(=O)OC)c(OC)c1)=C(O)\C=C\c1ccc(OCC(=O)OC)c(OC)c1 | inactive | inactive | – | –
29 | Active | Active | CCOC(=O)CC/C(C(=O)/C=C/c1ccc(OC)c(OC)c1)=C(O)\C=C\c1ccc(O)c(OC)c1 | Active | Active | – | –
30 | inactive | inactive | CCOC(=O)CC/C(C(=O)/C=C/c1cc(OC)c(O)c(OC)c1)=C(O)\C=C\c1cc(OC)c(O)c(OC)c1 | inactive | inactive | – | –
31 | Active | Active | COc1ccc(/C=C/C(=O)/C(C)=C(O)/C=C/c2ccc(OC)c(OC)c2)cc1OC | Active | Active | – | –
32 | Active | Active | COc1cc(/C=C/C(=O)/C(C(C)=O)=C(O)/C=C/c2ccc(O)c(OC)c2)ccc1O | Active | Active | – | –
33 | Active | Active | COc1ccc(/C=C/C(=O)/C=C(O)/C=C/c2ccc(OC)c(OC)c2)cc1OC | Active | Active | Active | –
34 | inactive | inactive | COc1cc(/C=C/C(=O)/C=C(O)/C=C/c2cc(O)c(OC)c(OC)c2)cc(O)c1OC | inactive | inactive | – | –
35 | inactive | inactive | CCOC(=O)/C=C/C(C(=O)/C=C/c1ccc(O)c(O)c1)=C(O)\C=C\c1ccc(O)c(OC)c1 | inactive | inactive | – | –
36 | inactive | inactive | CCOC(=O)CCCOc1ccc(/C=C/C(=O)/C(CCC(=O)OCC)=C(O)/C=C/c2ccc(OCCCC(=O)OCC)c(OC)c2)cc1OC | inactive | inactive | – | –
37 | Active | Active | COc1cc(F)c(/C=C/C(=O)/C=C(O)/C=C/c2cc(OC)c(OC)cc2F)cc1OC | Active | Active | – | –
